The record followed here is ChEMBL document CHEMBL2029291, “Synthesis and structure-activity relationships of new quinolone-type molecules against Trypanosoma brucei” (J Med Chem, 2012).

Calls of active or inactive are those of the source. The rule behind the calls is not given here.

The subject of series [1] is Trypanosoma brucei brucei. The series is described as follows: Cell cycle arrest in GFP-labeled Trypanosoma brucei brucei assessed as increase in segregated 1K1N cell population at IC50 concentration after 42 hrs by DAPI staining-based fluorescence microscopic analysis.
Series [2] concerns Trypanosoma brucei. The series is described as follows: Antitrypanosomal activity in topoisomerase 2-knockout BSF Trypanosoma brucei assessed as assessed as shrinkage of kinetoplast over time at IC50 concentration after 48 hrs by […]. In kind it is functional, organism-based. The method, boiled down: (§1)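 RNAi against mitochondrial topoisomerase II in the BSF mitochondrion marker line. A 500 bp topoII fragment in p2T7-177 was transfected by nucleofection, with puromycin selection at 0.3 μg/mL. RNAi was induced with 1 μg/mL tetracycline. Knockdown was confirmed by Northern blot at 24 h, with tubulin as reference. Growth and DAPI-stained kinetoplast loss were followed over time.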

A short description of series [3]: Lipophilicity, log P of the compound by RP-HPLC analysis. In kind it is physicochemical. Summed up:
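LogP by RP-HPLC on a C18 Inertsil ODS-2 column. Mobile phase was methanol/10 mM phosphate buffer pH 7.4 (70:30) at 1.5 mL/min. Samples were at 4 μg/mL, detected at 254.4 nm, and run in duplicate. Capacity ratio was calculated as k′ = (tr − to)/to.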

Series [4] in a line: Selectivity index, ratio of IC50 for mouse J774.1 cells to IC50 for Trypanosoma brucei rhodesiense STIB900. In kind it is toxicity. Particulars: read-out: Ratio IC50. The method, boiled down: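 Selectivity index is the J774.1 IC50 divided by the trypanosome IC50. J774.1 macrophages were kept in complete Click RPMI, washed, and plated in phenol red-free RPMI with compound. AlamarBlue was added and plates were read 24 and 48 h later. Absorbance without compound was set as 100% growth.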

Series [5] is described as follows: Aqueous solubility of the compound in 35% cremophore RH40, 45% capmul MCM C8, 10% triethylcitrate and 10% ethanol. The class given is physicochemical. As to conditions: buffer. The method, boiled down: (§2)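 Oral preconcentrate of Cremophor RH40 (35%), Capmul MCM C8 (45%), triethylcitrate (10%) and ethanol (10%) was tested for dissolving compound at 10 mg/mL. Stability of the emulsion formed in aqueous solution was observed over time.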

In series [6] the test system is Trypanosoma brucei brucei. Kind of series: Antitrypanosomal activity against Trypanosoma brucei brucei TC221 […] after 72 hrs by alamar blue assay. As to conditions: TC221, 72 h. The class given is functional, organism-based. The method, boiled down:
(§3)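 Trypomastigote T. b. brucei TC 221 grown in Baltz medium, seeded at 10⁴ per mL and exposed to graded compound concentrations (dissolved in DMSO or 0.1 M NaOH). Incubated at 37 °C, 5% CO₂ for 72 h, with a reading also taken at 48 h. AlamarBlue absorbance read at 550/630 nm. IC50 by linear interpolation; duplicate tests, mean and SD.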

For series [7], the system named is Trypanosoma brucei brucei. The series is described as follows: Antitrypanosomal activity against Trypanosoma brucei brucei TC221 […] after 48 hrs by alamar blue assay. As to conditions: TC221, 48 h. The class given is functional, organism-based. The method, boiled down:
as §3

For series [8], the system named is Trypanosoma brucei rhodesiense. The series is described as follows: Antitrypanosomal activity against Trypanosoma brucei rhodesiense STIB900 infected in NMRI mouse at 50 mg/kg, po administered on day 3 to 6 post infection measured every second day up to 6 days post infection. In kind it is functional, organism-based. The arrangement: dose 50 mg/kg. Summed up:
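Acute mouse model with T. b. rhodesiense STIB900-infected NMRI mice. Compound was given orally as a 1:1 aqueous dilution of a 10 mg/mL preconcentrate (Cremophor RH40 35%, Capmul MCM C8 45%, triethylcitrate 10%, ethanol 10%). An untreated control group was included. Parasitemia was checked every second day to day 6, and survival was recorded. Aparasitemic survivors at 60 days were counted as cured.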

Series [9] is described as follows: Aqueous solubility of the compound in 10% Cremophore RH40. The class given is physicochemical. Particulars: buffer. The method, boiled down:
(§4)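 Water solubility was assessed after adding 10% Tween 80 or 10% Cremophor RH40 to the compound.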

A short description of series [10]: Cytotoxicity against mouse J774.1 cells after 48 hrs by alamar blue assay. The class given is cell-based. Particulars: J774.1, 48 h. The method, boiled down: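 J774.1 macrophages kept in complete Click RPMI, detached by scraping, PBS-washed, suspended at 2 × 10⁶ cells/mL and plated in phenol-red-free RPMI with or without compound. AlamarBlue added and absorbance read 24 and 48 h later. Compound-free wells taken as 100% growth. Effects of cell density, incubation time and DMSO level were controlled. Tested in duplicate.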

Series [11] can be described thus: Selectivity index, ratio of IC50 for mouse J774.1 cells to IC50 for Trypanosoma brucei brucei TC221. In kind it is toxicity. As to conditions: read-out: Ratio IC50.
The nature of series [12]: Chemical stability of the compound in 35% cremophore RH40, 45% capmul MCM C8, 10% triethylcitrate and 10% ethanol after 24 hrs. The class given is physicochemical. The method, boiled down:
as §2

Series [13] in a line: Aqueous solubility of the compound in 10% Tween 80. Particulars: buffer. The class given is physicochemical. The method, boiled down:
as §4

Series [14] concerns Trypanosoma brucei rhodesiense. Kind of series: Antitrypanosomal activity against Trypanosoma brucei rhodesiense STIB900 […] after 48 hrs by alamar blue assay. The class given is functional, organism-based.
For series [15], the system named is Trypanosoma brucei. The series is described as follows: Antitrypanosomal activity in topoisomerase 2-knockout BSF Trypanosoma brucei assessed as assessed as shrinkage of kinetoplast over time at IC50 concentration after 72 hrs by […]. The class given is functional, organism-based. Summed up:
as §1

Regarding `O=C(O)c1cn(C2CC2)c2cc(N3CCNCC3)c(F)cc2c1=O`, the outcome in [1] was Active.
Regarding `CCCCn1cc(C(=O)NCc2ccccc2)c(=O)c2cc(F)c(N3CCOCC3)cc21`, the result in series [2], in series [1] and in series [15] was Active. The molecule further had a log partition coefficient (logP) in series [3] of 2.4. Also, the selectivity ratio was 6330 in series [4] and 1140 in [11]. The solubility entry in [5] is “soluble”; in [9], “Insoluble”; in series [13], “Insoluble”. Besides, the IC50 in [6] came to 50 nM; in [7], 47 nM; in series [10], 57000 nM; in [14] it was 9 nM. Further, in series [8], the result was inactive. Also, the Stability result in [12] is “Stable”.
Take `CCCCn1cc(C(=O)NCc2ccc(OC)cc2)c(=O)c2cc(F)c(N3CCC(C(N)=O)CC3)cc21`: the result in series [2], in [1] and in series [15] was Active. The logP in [3] (read-out: logP) amounted to 2.4. The IC50 in series [6] came out at 1450 nM; in series [7], 780 nM; in [10] it was 40800 nM. For the same molecule, in series [11], the selectivity ratio came out at 52.3.
For the molecule `CCCCn1cc(C(=O)NCc2ccccc2)c(=O)c2cc(F)c(N(C)C)cc21`, in series [3] (read-out: logP), the lipophilicity (logP) was determined as 2.4. For the same molecule, the IC50 was 920 nM in series [6], 680 nM in [7] and above 100000 nM in series [10]. Further, in series [11], the selectivity ratio was above 147.
